Most compounds without a hit are left out; they make up all but 2.5% or so of the library.
MEKK2mut PB1 HTS: signal of MEK5 binding to mutant human MEKK2 PB1 domain; bead flow cytometry, Alexa488-MEK5 binding to MEKK2 mutant; percent response, % at 10 µM; actives 0.35% (n = 290,000); in the data active = percent response above about 24%, passing the limit was not always enough
MEKK2 WT-MEK5: raises or lowers MEK5 binding to wildtype human MEKK2 PB1 domain; AID 1531; bead flow cytometry, Alexa488-MEK5 binding to MEKK2 WT; actives lie on both sides; binding response (% of control), % at 10 µM; actives 1.1% (n = 290,000); Q9Y2U5; in the data active = binding response below about 67% or above about 130%
Rce1 inhib: inhibitors of yeast Ras-converting enzyme. yeast membranes, quenched prenylated peptide cleavage fluorescence. actives 0.27% (n = 290,000). Q03530. AID 2563. calls only;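 active = fall in fluorescence gain of 50% or more versus controls, with final raw signal at or below 3038400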;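 also: plate controls were neutral control wells for no effect and wells lacking membranes for full effect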
UCH37 DUB inh: human UCH37 deubiquitinating enzyme inhibition; Q9Y5K5; inhibition, % (concentration not given with the values); actives 0.33% (n = 330,000); purified proteasome/UCH37, Ub-AMC cleavage fluorescence;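 active = mean inhibition over replicate wells above about 20%, limit read from the data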;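 also: 0% = compound-free wells with enzyme and 100% = wells lacking proteasome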
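Material: Human UCH37 enzyme supplied as purified proteasome complex | Schedule: 30 min preincubation with enzyme, 25 min cleavage at room temperature | Detection: AMC fluorescence 355/460 nm | Measure: % inhibition of Ub-AMC cleavage fluorescence | Controls: Wells without proteasome as full block, compound-free enzyme plus substrate as uninhibited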
T cell HTS: T cell immune modulators affecting CD8 T cell-vesicle binding; actives 0.068% (n = 330,000); 2C CD8+ T cell-vesicle binding, flow cytometry; active compounds read low; response (vesicle binding), % at 7 µM;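 active = response, share of CD8 T cells binding vesicles, and their 90th percentile fluorescence all below set limits, cut at about 80% in these data, passing the limit was not always enough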;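 also: values below 100% mean blocked vesicle binding to the CD8+ T cells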
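Material: murine 2C transgenic CD8+ T lymphocytes / Also added: QL9-peptide-loaded Drosophila micro-vesicles bearing Ld, ICAM-1 and B7-1 / Schedule: binding step 1.5 h, 37 °C, antibody labelling 20 min, ice / Signal: flow cytometry, PE anti-B7-1 (FL2) versus Alexa647 anti-CD8 (FL8), PFA-fixed / Evaluation: percent CD8+ FL2 mean versus row control / Benchmarks: naked versus QL9-loaded vesicles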
MEKK3 PB1 HTS: MEKK3-MEK5 PB1 interaction, increase or decrease; Q99759; bead-based flow cytometry, Alexa488-MEK5 binding to MEKK3; actives lie on both sides; 0 = blocked by unlabeled MEK5, 100 = vehicle; binding response (% of control), % at 10 µM; actives 1.4% (n = 290,000); AID 1529;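 active = binding response more than 3 SD above or below the average of its plate-row segment, actives on both sides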;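 also: Alexa488 bead fluorescence after subtracting the streptavidin-only scavenger bead signal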
Target sequence (Q99759 whole entry, looked up): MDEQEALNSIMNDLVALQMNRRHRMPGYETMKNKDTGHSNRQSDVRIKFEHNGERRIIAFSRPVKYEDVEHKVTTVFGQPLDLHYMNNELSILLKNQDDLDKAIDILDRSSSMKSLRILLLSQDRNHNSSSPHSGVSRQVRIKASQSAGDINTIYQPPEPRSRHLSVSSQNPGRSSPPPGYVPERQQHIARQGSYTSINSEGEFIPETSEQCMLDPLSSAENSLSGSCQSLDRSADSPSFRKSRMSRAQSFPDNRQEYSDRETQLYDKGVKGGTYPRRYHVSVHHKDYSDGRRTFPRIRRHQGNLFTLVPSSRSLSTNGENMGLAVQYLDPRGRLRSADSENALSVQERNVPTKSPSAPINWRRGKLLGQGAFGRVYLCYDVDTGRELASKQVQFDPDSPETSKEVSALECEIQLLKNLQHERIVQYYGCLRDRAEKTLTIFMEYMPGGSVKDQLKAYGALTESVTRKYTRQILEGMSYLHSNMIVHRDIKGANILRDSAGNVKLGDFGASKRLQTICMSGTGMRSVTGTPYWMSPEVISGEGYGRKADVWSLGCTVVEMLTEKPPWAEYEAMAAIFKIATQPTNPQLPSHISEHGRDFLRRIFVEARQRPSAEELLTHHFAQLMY
MEKK2wt confirm: raises or lowers MEK5 binding to wildtype human MEKK2, retest | bead flow cytometry, Alexa488-MEK5 binding to MEKK2 WT; actives lie on both sides | actives 2.4% (n = 5,900) | binding response (% of control), % at 10 µM | AID 1892 | shares compounds with MEKK3 PB1 HTS; in the data active = binding response below about 16% or above about 210%; inactive = in between
MEKK2mut confirm: signal of MEK5 binding to mutant human MEKK2, retest; percent response, % at 10 µM; shares compounds with MEKK3 PB1 HTS; bead flow cytometry, Alexa488-MEK5 binding to MEKK2 mutant; actives 2% (n = 5,900); in the data active = percent response mostly above about 71%, no sharp cut-off; inactive = mostly below about 38%;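 also: higher means compound restores mutant binding toward wildtype level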
MEKK3-MEK5 inh: confirmation of inhibitors of MEK5 binding to human MEKK3 | AID 1894 | actives 1.8% (n = 5,900) | shares compounds with MEKK3 PB1 HTS | binding response (% of control), % at 10 µM | bead flow cytometry, Alexa488-MEK5 binding to MEKK3; active compounds read low;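 active = binding response below 72% of control, or above a set upper limit, though filed actives all read lower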;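 also: 100% = DMSO only wells and 0% = binding blocked by excess unlabeled MEK5; lower values mean stronger disruption of MEK5 binding to MEKK3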
* = called active by the depositor; i = inactive; ? = inconclusive; / = no result shown; [ ] = dose if it differs, or a comment.

SMILES	MEKK2mut PB1 HTS	MEKK2 WT-MEK5	Rce1 inhib	UCH37 DUB inh	T cell HTS	MEKK3 PB1 HTS	MEKK2wt confirm	MEKK2mut confirm	MEKK3-MEK5 inh
CCN(CC)CCCC(C)Nc1c2ccc(Cl)cc2nc2ccc(OC)cc12 (stereo not given)	19	137	/	/	/	97	/	/	/
CCOc1cc(/C=N/O)cc(Br)c1OCC	6	100	i	/	394	124*	103	0	102
Cc1ccccc1-n1nc(C)c2cc(C(=O)N3CCOCC3)sc21	32	211*	i	1	162	103	103	7	106
OCc1cn(-c2ccccc2)nc1-c1ccc(-c2nn(-c3ccccc3)cc2CO)cc1	-8	94	i	-3	280	92	/	/	/
NC(Cc1ccc([N+](=O)[O-])cc1)=NOC(=O)c1ccc([N+](=O)[O-])cc1	/	/	/	-4	/	/	/	/	/
O=S(=O)(NN=Cc1cccn1-c1ccccc1)c1ccc2ccccc2c1	/	/	/	3	/	/	/	/	/
Cc1ccc(C(=O)N/N=C2\CCc3ccccc32)c(C)c1	1	110	i	/	242	141*	107	0	105
S=c1[nH]nc(-c2cc(-c3ccccc3)n[nH]2)n1N=Cc1cccc(Cl)c1	/	/	/	3	/	/	/	/	/
O=C(O)CCCn1c(O)c(C=C2N=c3ccccc3=N2)sc1=S	-8	77	i	9	115	81	/	/	/
Cn1c(=O)c2ncn(CC(=O)N/N=C/c3ccco3)c2n(C)c1=O	0	108	i	/	651	140*	110	2	101
COc1ccccc1OCc1nc(C#N)c(NCCCn2ccnc2)o1	-6	99	i	0	427	97	/	/	/
CCOP(=O)(OCC)c1nc(-c2ccc(Cl)cc2Cl)oc1N1CCCCC1	-15	49	i	-18	188	39*[inhibitor]	99	-3	103
Oc1ccc(C=Nc2ccc(N3CCOCC3)cc2)c(O)c1	/	/	i	5	153	/	/	/	/
COc1ccc(CC(=O)NN=Cc2cccn2-c2ccc([N+](=O)[O-])cc2)cc1OC	/	/	/	6	/	/	/	/	/
O=c1c2cc(NC(=S)NCCCN3CCC(Cc4ccccc4)CC3)ccc2nc2n1CCCCC2	14	149*	i	5	224	107	154	28	111
CCS(=O)(=O)N1CCN(S(=O)(=O)c2ccc3ccccc3c2)CC1	3	107	i	5	128	107	/	/	/
COc1ccc(NC(=O)CCSCCC(=O)Nc2ccc(OC)cc2OC)c(OC)c1	1	109	i	0	475	137*	101	3	98
CCOC(=O)C(NC(=O)Nc1ccc(F)cc1F)(Oc1ccc(F)cc1)C(F)(F)F (stereo not given)	3	104	i	2	438	128*	105	8	106
Cc1nc(Cl)cc(NN=Cc2ccc(O)cc2)n1	/	/	/	9	/	/	/	/	/
CCN(CC)Cc1c(O)ccc2c(=O)c(-c3ccccc3Cl)coc12	25*	102	i	i	295	104	102	-1	102
COc1ccc(C(=O)NN=Cc2ccc(N3CCOCC3)s2)cc1OC	/	/	/	3	/	/	/	/	/
Cc1ccsc1C=NNC(=O)c1sccc1C	/	/	/	9	/	/	/	/	/
Cc1ccc(C)c2[nH]c(=O)c(CN(Cc3cccs3)C(=S)NCc3ccco3)cc12	1	115	i	3	186	137*	109	9	103
Cc1ccc(C(=O)NCCN2C3=NC[C@H](Cc4ccc(O)cc4)N3C[C@H]2Cc2ccc(O)cc2)cc1Br	13	143*	i	4	737	106	134	15	100
O=C(COc1cccc2cccnc12)NN=C1SCC(=O)N1CCc1ccccc1	/	/	/	2	/	/	/	/	/
SMILES	MEKK2mut PB1 HTS	MEKK2 WT-MEK5	Rce1 inhib	UCH37 DUB inh	T cell HTS	MEKK3 PB1 HTS	MEKK2wt confirm	MEKK2mut confirm	MEKK3-MEK5 inh
O=C(Nc1nnc(-c2ccco2)o1)c1cccc(N2C(=O)CCC2=O)c1	4	117	i	3	370	129*	102	-5	100
COC(=O)c1cc(Br)ccc1OC(=O)c1cccnc1	-17	0.0*[inhibitor]	i	3	206	0.0*[inhibitor]	102	1	100
Cc1ccc(NC(=O)CSc2nc3ccccc3c(=O)n2CCCN2CCCCC2)cc1C	4	149*	i	4	754	101	142	22	108
O=C(Nc1ccc(S(=O)(=O)Nc2nccs2)cc1)c1cnc(Cl)c(Cl)c1	-8	54	i	4	211	46*[inhibitor]	104	-2	103
Cc1nn(Cc2ccccc2)c(Cl)c1C(=O)OCC(=O)NC(=O)NC12CC3CC(CC(C3)C1)C2	1	106	i	1	229	145*	98	-7	101
COc1ccc(-c2oc3ncnc(NCCCN(C)C)c3c2-c2ccc(OC)cc2)cc1	30*	171*	?	-190	248	109	144	27	100
COc1ccc(C)cc1NC(=O)CC(NC(C)=O)c1ccccc1 (stereo not given)	1	116	i	1	464	135*	102	-7	99
Cc1cccc2cc(CN(Cc3ccccc3)C(=O)N(C)C)c(=O)[nH]c12	6	126	/	-1	698	127*	96	-8	96
CN(C)C(=O)N1CCC(C(=O)NCc2ccccc2)CC1	-20	-2.0*[inhibitor]	i	0	219	1.0*[inhibitor]	96	-5	98
COc1ccc(C=NNC(=O)CNC(=O)COc2ccccc2)cc1	/	/	/	2	/	/	/	/	/
CCOC(=O)NN=Cc1cc(OC)c(O)c(OC)c1	/	/	/	-4	/	/	/	/	/
Cc1occc1C(=O)NN=Cc1ccc(-c2ccccc2)cc1	/	/	/	1	/	/	/	/	/
C[C@@H]1C2CC(CC2=NNC(=O)c2ccncc2)C1(C)C (stereo not given in full)	/	/	/	2	/	/	/	/	/
NC(=NOC(=O)c1ccc([N+](=O)[O-])cc1Cl)c1ccccn1	/	/	/	1	/	/	/	/	/
CCO[C@H]1OC(C(=O)NCc2nc3ccccc3[nH]2)=C[C@@H](C2CC2)[C@@H]1CCCO	12	2.0*[inhibitor]	i	4	111	1.0*[inhibitor]	100	-2	101
